One may read the IC50 as the concentration that inhibits the measured activity by half.

Tested on in the first data set: not listed separately
Kind of data set: Selectivity index, ratio of TC50 for African green monkey Vero cells to IC50 for HSV1 strain F VR 733 infected in African green monkey Vero cells. Conditions: read-out: Selectivity Index. In kind it is toxicity. In a few lines:
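Calculated as TC50/IC50 in Vero cells. TC50 is the cytotoxic concentration that inhibits Vero cell growth by 50%. No SI was assigned where it could not be determined under the test conditions.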
With `Nc1nc2c(ncn2COCCO)c(=O)[nH]1` [ACYCLOVIR], the selectivity ratio is greater than 244.
The same measure, in the same setting: the figure for `Cc1ccc2c(c1C)C1=CC[C@@H]3[C@@]4(C)C[C@@H](O)[C@H](O)[C@@](C)(CO)[C@@H]4CC[C@@]3(C)[C@]1(C)CC2` is 4.3; for `CC1=C2C3=CC[C@@H]4[C@@]5(C)C[C@@H](O)[C@@H](O)[C@@](C)(CO)[C@@H]5CC[C@@]4(C)[C@]3(C)CC[C@@]23CC[C@]1(C)OO3` it is 3.6.

Tested on in another data set: not listed separately
As to the kind of experiment: Cytotoxicity against MDCK cells measured after 48 hrs. It is filed as cell-based, Canis lupus familiaris. Conditions: dog, read-out: TC50. In a few lines: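 TC50 is the concentration that inhibits MDCK cell growth by 50%, reported as the mean of three independent determinations. It is paired with the anti-influenza A IC50 to give a selectivity index (TC50/IC50).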
Take `CC(=O)CCC1=C(C(C)=O)C2=CC[C@@H]3[C@@]4(C)C[C@@H](O)[C@@H](O)[C@](C)(CO)[C@@H]4CC[C@@]3(C)[C@]2(C)CC1`: the CC50 at 48 h was greater than 100 µM.
Consider `Cc1ccc2c(c1C)C1=CC[C@@H]3[C@@]4(C)[C@H](O)[C@@H](O)[C@@H](O)[C@@](C)(CO)[C@@H]4CC[C@@]3(C)[C@]1(C)CC2`, for which the CC50 at 48 h is 2.57 µM.
On the same count and under the same terms, the result for `Cc1ccc2c(c1C)C1=CC[C@@H]3[C@@]4(C)[C@H](O)C[C@@H](O)[C@](C)(CO)[C@@H]4CC[C@@]3(C)[C@]1(C)CC2` reads 16 µM; that for `CC1=C2C3=CC[C@@H]4[C@@]5(C)CC[C@@H](O)[C@](C)(CO)[C@@H]5CC[C@@]4(C)[C@]3(C)CC[C@]23CC[C@@]1(C)OO3`, 19.2 µM.
On the same count and under the same terms, the result for `CC1=C2C3=CC[C@@H]4[C@@]5(C)CC[C@@H](O)[C@@](C)(CO)[C@@H]5CC[C@@]4(C)[C@]3(C)CC[C@@]23CC[C@]1(C)OO3` reads 19.2 µM; that for `Cc1ccc2c(c1C)C1=CC[C@@H]3[C@@]4(C)C[C@@H](O)[C@@H](O)[C@](C)(CO)[C@@H]4CC[C@@]3(C)[C@]1(C)CC2`, 7.7 µM.
The same measure, in the same setting: the figure for `Cc1ccc2c(c1C)C1=CC[C@@H]3[C@@]4(C)C[C@@H](O)[C@H](O)[C@@](C)(CO)[C@@H]4CC[C@@]3(C)[C@]1(C)CC2` is 3.7 µM.
On to `CC1=C2C3=CC[C@@H]4[C@@]5(C)C[C@@H](O)[C@@H](O)[C@@](C)(CO)[C@@H]5CC[C@@]4(C)[C@]3(C)CC[C@@]23CC[C@]1(C)OO3`, for which the CC50 at 48 h is 57.7 µM.
The same measure, in the same setting: the result for `Cc1ccc2c(c1C)C1=CC[C@@H]3[C@@]4(C)CC[C@@H](O)[C@](C)(CO)[C@@H]4CC[C@@]3(C)[C@]1(C)CC2` reads 19.2 µM.

Tested on in another data set: not listed separately
As to the kind of experiment: Selectivity index, ratio of TC50 for MDCK cells to IC50 for Influenza A virus A/95-359 infected in MDCK cells. Particulars: dog, read-out: Selectivity Index. It is filed as toxicity, cell-based. In a few lines:
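Ratio of TC50 to IC50, both in MDCK cells. TC50 is the concentration that inhibits MDCK cell growth by 50%. Values are means of three independent determinations. No SI was assigned where it could not be determined under the test conditions.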
As to `Cc1ccc2c(c1C)C1=CC[C@@H]3[C@@]4(C)C[C@@H](O)[C@H](O)[C@@](C)(CO)[C@@H]4CC[C@@]3(C)[C@]1(C)CC2`, the selectivity ratio stood at 3.

The next data set concerns Human alphaherpesvirus 1. As to the kind of experiment: Antiviral activity against HSV1 F VR 733 infected in African green monkey Vero cells assessed as inhibition of virus-induced cytopathic effect. It is filed as functional, organism-based. Particulars: Human alphaherpesvirus 1, Strain F ATCC VR 733, Vero. On the technique in general: Damage to the host cells serves as the signal in cytopathic effect assays.
With `CC(=O)CCC1=C(C(C)=O)C2=CC[C@@H]3[C@@]4(C)C[C@@H](O)[C@@H](O)[C@](C)(CO)[C@@H]4CC[C@@]3(C)[C@]2(C)CC1`, the IC50 was greater than 33.3 µM.
Still for that read-out and setting: the result for `Cc1ccc2c(c1C)C1=CC[C@@H]3[C@@]4(C)[C@H](O)[C@@H](O)[C@@H](O)[C@@](C)(CO)[C@@H]4CC[C@@]3(C)[C@]1(C)CC2` reads greater than 0.41 µM.
Still for that read-out and setting: the figure for `Cc1ccc2c(c1C)C1=CC[C@@H]3[C@@]4(C)[C@H](O)C[C@@H](O)[C@](C)(CO)[C@@H]4CC[C@@]3(C)[C@]1(C)CC2` is greater than 3.7 µM; for `CC1=C2C3=CC[C@@H]4[C@@]5(C)CC[C@@H](O)[C@](C)(CO)[C@@H]5CC[C@@]4(C)[C@]3(C)CC[C@]23CC[C@@]1(C)OO3` it is greater than 11.1 µM; for `CC1=C2C3=CC[C@@H]4[C@@]5(C)CC[C@@H](O)[C@@](C)(CO)[C@@H]5CC[C@@]4(C)[C@]3(C)CC[C@@]23CC[C@]1(C)OO3` it is greater than 11.1 µM.
With `Nc1nc2c(ncn2COCCO)c(=O)[nH]1` [ACYCLOVIR], the IC50 amounted to 0.41 µM.
The same measure, in the same setting: the figure for `Cc1ccc2c(c1C)C1=CC[C@@H]3[C@@]4(C)C[C@@H](O)[C@@H](O)[C@](C)(CO)[C@@H]4CC[C@@]3(C)[C@]1(C)CC2` is greater than 1.23 µM.
Still for that read-out and setting: the result for `Cc1ccc2c(c1C)C1=CC[C@@H]3[C@@]4(C)C[C@@H](O)[C@H](O)[C@@](C)(CO)[C@@H]4CC[C@@]3(C)[C@]1(C)CC2` reads 0.41 µM; that for `CC1=C2C3=CC[C@@H]4[C@@]5(C)C[C@@H](O)[C@@H](O)[C@@](C)(CO)[C@@H]5CC[C@@]4(C)[C@]3(C)CC[C@@]23CC[C@]1(C)OO3`, 6.41 µM; that for `Cc1ccc2c(c1C)C1=CC[C@@H]3[C@@]4(C)CC[C@@H](O)[C@](C)(CO)[C@@H]4CC[C@@]3(C)[C@]1(C)CC2`, greater than 1.23 µM.

Tested on in the next data set: not listed separately
Kind of data set: Cytotoxicity against African green monkey Vero cells measured after 48 hrs. In kind it is cell-based. Particulars: chlorocebus sabaeus, read-out: TC50. In a few lines: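 TC50 is the concentration that inhibits Vero cell growth by 50%. It is used with the antiviral IC50 to give a selectivity index (TC50/IC50).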
As to `CC(=O)CCC1=C(C(C)=O)C2=CC[C@@H]3[C@@]4(C)C[C@@H](O)[C@@H](O)[C@](C)(CO)[C@@H]4CC[C@@]3(C)[C@]2(C)CC1`, the CC50 at 48 h is 69.3 µM.
Same read-out and setting: the result for `Cc1ccc2c(c1C)C1=CC[C@@H]3[C@@]4(C)[C@H](O)[C@@H](O)[C@@H](O)[C@@](C)(CO)[C@@H]4CC[C@@]3(C)[C@]1(C)CC2` reads 1.78 µM.
Same read-out and setting: the result for `Cc1ccc2c(c1C)C1=CC[C@@H]3[C@@]4(C)[C@H](O)C[C@@H](O)[C@](C)(CO)[C@@H]4CC[C@@]3(C)[C@]1(C)CC2` reads 11.1 µM; that for `CC1=C2C3=CC[C@@H]4[C@@]5(C)CC[C@@H](O)[C@](C)(CO)[C@@H]5CC[C@@]4(C)[C@]3(C)CC[C@]23CC[C@@]1(C)OO3`, 33.3 µM.
The same measure, in the same setting: the result for `CC1=C2C3=CC[C@@H]4[C@@]5(C)CC[C@@H](O)[C@@](C)(CO)[C@@H]5CC[C@@]4(C)[C@]3(C)CC[C@@]23CC[C@]1(C)OO3` reads 57.7 µM.
Take `Nc1nc2c(ncn2COCCO)c(=O)[nH]1` [ACYCLOVIR]: the CC50 at 48 h was greater than 100 µM.
On to `Cc1ccc2c(c1C)C1=CC[C@@H]3[C@@]4(C)C[C@@H](O)[C@@H](O)[C@](C)(CO)[C@@H]4CC[C@@]3(C)[C@]1(C)CC2`, for which the CC50 at 48 h was 3.7 µM.
Same read-out and setting: the figure for `Cc1ccc2c(c1C)C1=CC[C@@H]3[C@@]4(C)C[C@@H](O)[C@H](O)[C@@](C)(CO)[C@@H]4CC[C@@]3(C)[C@]1(C)CC2` is 1.78 µM; for `CC1=C2C3=CC[C@@H]4[C@@]5(C)C[C@@H](O)[C@@H](O)[C@@](C)(CO)[C@@H]5CC[C@@]4(C)[C@]3(C)CC[C@@]23CC[C@]1(C)OO3` it is 23.1 µM.
Still for that read-out and setting: the result for `Cc1ccc2c(c1C)C1=CC[C@@H]3[C@@]4(C)CC[C@@H](O)[C@](C)(CO)[C@@H]4CC[C@@]3(C)[C@]1(C)CC2` reads 5.34 µM.

The test system of the next data set is Influenza A virus. As to the kind of experiment: Antiviral activity against Influenza A virus A/95-359 infected in MDCK cells assessed as inhibition of virus-induced cytopathic effect. It is filed as functional, organism-based. Particulars: A/95-359, MDCK. In a few lines: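 MDCK cells; IC50 given as the mean of three independent determinations.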
With `CC(=O)CCC1=C(C(C)=O)C2=CC[C@@H]3[C@@]4(C)C[C@@H](O)[C@@H](O)[C@](C)(CO)[C@@H]4CC[C@@]3(C)[C@]2(C)CC1`, the IC50 was greater than 33.3 µM.
The same measure, in the same setting: the figure for `Cc1ccc2c(c1C)C1=CC[C@@H]3[C@@]4(C)[C@H](O)[C@@H](O)[C@@H](O)[C@@](C)(CO)[C@@H]4CC[C@@]3(C)[C@]1(C)CC2` is greater than 1.23 µM; for `Cc1ccc2c(c1C)C1=CC[C@@H]3[C@@]4(C)[C@H](O)C[C@@H](O)[C@](C)(CO)[C@@H]4CC[C@@]3(C)[C@]1(C)CC2` it is greater than 3.7 µM.
Regarding `CC1=C2C3=CC[C@@H]4[C@@]5(C)CC[C@@H](O)[C@](C)(CO)[C@@H]5CC[C@@]4(C)[C@]3(C)CC[C@]23CC[C@@]1(C)OO3`, the IC50 is greater than 11.1 µM.
Take `CC1=C2C3=CC[C@@H]4[C@@]5(C)CC[C@@H](O)[C@@](C)(CO)[C@@H]5CC[C@@]4(C)[C@]3(C)CC[C@@]23CC[C@]1(C)OO3`: the IC50 was greater than 11.1 µM.
On the same count and under the same terms, the result for `Cc1ccc2c(c1C)C1=CC[C@@H]3[C@@]4(C)C[C@@H](O)[C@@H](O)[C@](C)(CO)[C@@H]4CC[C@@]3(C)[C@]1(C)CC2` reads greater than 3.7 µM; that for `CCOC(=O)C1=C[C@@H](OC(CC)CC)[C@H](NC(C)=O)[C@@H](N)C1` [OSELTAMIVIR], 1.63 µM; that for `Cc1ccc2c(c1C)C1=CC[C@@H]3[C@@]4(C)C[C@@H](O)[C@H](O)[C@@](C)(CO)[C@@H]4CC[C@@]3(C)[C@]1(C)CC2`, 1.23 µM.
Still for that read-out and setting: the figure for `CC1=C2C3=CC[C@@H]4[C@@]5(C)C[C@@H](O)[C@@H](O)[C@@](C)(CO)[C@@H]5CC[C@@]4(C)[C@]3(C)CC[C@@]23CC[C@]1(C)OO3` is greater than 33.3 µM; for `Cc1ccc2c(c1C)C1=CC[C@@H]3[C@@]4(C)CC[C@@H](O)[C@](C)(CO)[C@@H]4CC[C@@]3(C)[C@]1(C)CC2` it is greater than 11.1 µM.

These data come from ChEMBL document CHEMBL4196144, “Minor Nortriterpenoids from the Twigs and Leaves of Rhododendron latoucheae” (J Nat Prod, 2018).
